Tests used:
Assay type in all cases: subcellular
[1] = biological target: Mitogen-activated protein kinase 3 (Homo sapiens, UniProt P27361); experiment: Inhibition of ERK1 in human HeLa cells lysate at 2 uM pre incubated for 15 mins followed by ADP acyl phosphate probe addition and measured after 10 mins by LC-MS/MS analysis relative to control; settings: time 25.0 min
AMPK alpha1/alpha2 = AMPK alpha1/alpha2 (Homo sapiens, UniProt P54646+Q13131); experiment: Inhibition of AMPKalpha1/2 in human HeLa cells lysate pre incubated for 15 mins followed by ATP acyl phosphate probe addition and measured after 10 mins by LC-MS/MS analysis
Summary of the method: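 HeLa cell lysates (5 mg/mL total protein) were preincubated with inhibitor at 0, 0.8, 2, 10 or 50 μM for 15 min. ATP or ADP acylphosphate probe was then added (5 μM final) for 10 min, and reactions were stopped with urea. Up to four fragment ions per kinase probe-peptide were quantified by targeted MS. % inhibition was taken relative to untreated lysate. Run in duplicate.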

[2] = biological target: T1, Serine/threonine-protein kinase Chk1 (Homo sapiens) (UniProt O14757); experiment: Inhibition of CHK1 in human HeLa cells lysate at 10 uM pre incubated for 15 mins followed by ATP acyl phosphate probe addition and measured after 10 mins by LC-MS/MS analysis relative to control; settings: time 25.0 min
T1 sequence (whole entry): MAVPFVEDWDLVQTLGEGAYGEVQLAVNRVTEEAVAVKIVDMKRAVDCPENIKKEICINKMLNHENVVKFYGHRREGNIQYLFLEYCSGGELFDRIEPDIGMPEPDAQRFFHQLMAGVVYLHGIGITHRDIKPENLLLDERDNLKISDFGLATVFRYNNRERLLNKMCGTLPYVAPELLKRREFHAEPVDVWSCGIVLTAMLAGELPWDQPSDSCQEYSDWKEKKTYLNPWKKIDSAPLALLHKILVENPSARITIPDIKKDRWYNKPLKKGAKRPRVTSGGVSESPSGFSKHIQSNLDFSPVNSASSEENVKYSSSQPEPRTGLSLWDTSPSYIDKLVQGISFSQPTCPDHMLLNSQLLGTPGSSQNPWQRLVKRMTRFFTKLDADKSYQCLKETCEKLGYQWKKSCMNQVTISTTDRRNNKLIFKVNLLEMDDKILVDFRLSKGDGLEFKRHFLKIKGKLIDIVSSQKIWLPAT

[3] = biological target: Ribosomal protein S6 kinase alpha-3 (Homo sapiens, UniProt P51812); experiment: Inhibition of RSK2 domain 1 in human HeLa cells lysate at 50 uM pre incubated for 15 mins followed by ADP acyl phosphate probe addition and measured after 10 mins by LC-MS/MS analysis relative to control; settings: time 25.0 min
[4] = biological target: T2, Serine/threonine-protein kinase tousled-like 1 (Homo sapiens) (UniProt Q9UKI8); experiment: Inhibition of TLK1 in human HeLa cells lysate at 50 uM pre incubated for 15 mins followed by ADP acyl phosphate probe addition and measured after 10 mins by LC-MS/MS analysis relative to control; settings: time 25.0 min
T2 sequence (whole entry): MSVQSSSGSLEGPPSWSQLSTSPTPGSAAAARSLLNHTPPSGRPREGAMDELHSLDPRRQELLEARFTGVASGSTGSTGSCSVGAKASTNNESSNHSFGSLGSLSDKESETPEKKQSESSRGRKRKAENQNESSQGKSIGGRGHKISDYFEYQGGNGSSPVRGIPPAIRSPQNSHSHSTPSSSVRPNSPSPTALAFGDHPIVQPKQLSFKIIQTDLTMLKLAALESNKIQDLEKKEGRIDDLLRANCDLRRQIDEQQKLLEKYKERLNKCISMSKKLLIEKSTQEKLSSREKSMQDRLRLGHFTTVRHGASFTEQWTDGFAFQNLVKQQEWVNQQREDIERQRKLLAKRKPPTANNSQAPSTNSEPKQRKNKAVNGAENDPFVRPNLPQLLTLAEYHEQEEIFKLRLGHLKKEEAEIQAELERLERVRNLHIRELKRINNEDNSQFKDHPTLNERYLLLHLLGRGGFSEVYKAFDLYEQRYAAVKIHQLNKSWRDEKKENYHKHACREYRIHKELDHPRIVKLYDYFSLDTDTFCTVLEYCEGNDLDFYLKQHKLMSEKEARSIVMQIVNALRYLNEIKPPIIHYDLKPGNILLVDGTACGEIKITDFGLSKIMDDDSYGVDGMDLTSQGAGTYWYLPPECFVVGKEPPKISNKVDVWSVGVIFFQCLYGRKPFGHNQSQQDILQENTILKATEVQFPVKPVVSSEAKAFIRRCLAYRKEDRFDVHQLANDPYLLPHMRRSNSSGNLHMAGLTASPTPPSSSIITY

[5] = biological target: Serine/threonine-protein kinase 38-like (Homo sapiens, UniProt Q9Y2H1); experiment: Inhibition of NDR2 in human HeLa cells lysate at 10 uM pre incubated for 15 mins followed by ADP acyl phosphate probe addition and measured after 10 mins by LC-MS/MS analysis relative to control; settings: time 25.0 min
[6] = biological target: Cyclin-dependent kinase 13 (Homo sapiens, UniProt Q14004); experiment: Inhibition of CHED in human HeLa cells lysate at 10 uM pre incubated for 15 mins followed by ADP acyl phosphate probe addition and measured after 10 mins by LC-MS/MS analysis relative to control; settings: time 25.0 min
Summary of the method: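 KiNativ profiling in HeLa lysate (5 mg/mL total protein). Lysate incubated 15 min with inhibitor at 50, 10, 2, 0.8 or 0 μM. ATP or ADP acylphosphate probe then added (5 μM final) and reacted 10 min. Reaction stopped with urea and analysed by targeted MS, using up to four fragment ions per kinase peptide-probe conjugate. % inhibition taken against untreated lysate. Run in duplicate.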

[7] = biological target: T3, Mitogen-activated protein kinase kinase kinase 7 (Homo sapiens) (UniProt O43318); experiment: Inhibition of TAK1 in human HeLa cells lysate at 10 uM pre incubated for 15 mins followed by ATP acyl phosphate probe addition and measured after 10 mins by LC-MS/MS analysis relative to control; settings: time 25.0 min
T3 sequence (whole entry): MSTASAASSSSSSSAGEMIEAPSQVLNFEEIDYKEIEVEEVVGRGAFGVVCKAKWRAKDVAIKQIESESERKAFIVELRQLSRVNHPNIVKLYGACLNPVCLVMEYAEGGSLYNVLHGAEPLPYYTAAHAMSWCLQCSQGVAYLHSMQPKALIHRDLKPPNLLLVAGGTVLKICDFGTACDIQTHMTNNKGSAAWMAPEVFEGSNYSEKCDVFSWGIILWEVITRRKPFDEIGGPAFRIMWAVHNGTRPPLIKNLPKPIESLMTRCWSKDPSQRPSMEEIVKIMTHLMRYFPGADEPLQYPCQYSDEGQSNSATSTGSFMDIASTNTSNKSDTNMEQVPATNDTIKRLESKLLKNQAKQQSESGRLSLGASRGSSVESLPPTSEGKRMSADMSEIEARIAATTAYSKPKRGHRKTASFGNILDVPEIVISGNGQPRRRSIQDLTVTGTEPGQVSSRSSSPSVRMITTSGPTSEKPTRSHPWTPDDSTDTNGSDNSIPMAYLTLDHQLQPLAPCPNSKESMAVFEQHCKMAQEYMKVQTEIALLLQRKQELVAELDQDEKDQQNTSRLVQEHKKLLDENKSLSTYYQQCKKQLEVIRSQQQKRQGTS

Mitogen-activated protein kinase 3, sequence (P27361 whole entry): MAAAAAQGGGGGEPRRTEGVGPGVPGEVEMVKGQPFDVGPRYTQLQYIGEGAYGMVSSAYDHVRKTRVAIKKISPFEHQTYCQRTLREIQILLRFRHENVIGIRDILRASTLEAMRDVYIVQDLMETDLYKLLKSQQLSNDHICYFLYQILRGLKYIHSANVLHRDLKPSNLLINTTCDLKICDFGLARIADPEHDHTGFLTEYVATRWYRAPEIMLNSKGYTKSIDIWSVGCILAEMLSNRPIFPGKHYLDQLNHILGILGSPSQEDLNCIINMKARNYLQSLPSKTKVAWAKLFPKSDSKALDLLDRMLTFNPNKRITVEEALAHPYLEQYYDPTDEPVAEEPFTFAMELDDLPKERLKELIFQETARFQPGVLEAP
Serine/threonine-protein kinase 38-like, sequence (Q9Y2H1 2-464 limits assumed): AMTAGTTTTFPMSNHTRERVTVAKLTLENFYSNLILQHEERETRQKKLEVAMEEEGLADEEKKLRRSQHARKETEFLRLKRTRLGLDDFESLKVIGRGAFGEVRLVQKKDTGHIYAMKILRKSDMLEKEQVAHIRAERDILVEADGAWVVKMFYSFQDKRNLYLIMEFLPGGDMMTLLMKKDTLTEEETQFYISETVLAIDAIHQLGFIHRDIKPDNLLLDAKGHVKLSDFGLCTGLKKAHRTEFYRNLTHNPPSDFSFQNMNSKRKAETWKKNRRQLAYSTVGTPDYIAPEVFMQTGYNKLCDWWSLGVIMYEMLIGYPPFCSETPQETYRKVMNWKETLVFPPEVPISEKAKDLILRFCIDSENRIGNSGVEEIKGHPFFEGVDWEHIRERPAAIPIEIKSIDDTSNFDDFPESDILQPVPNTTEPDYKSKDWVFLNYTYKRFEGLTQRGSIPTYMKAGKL
Cyclin-dependent kinase 13, sequence (Q14004 whole entry, looked up, the tested form may be a part): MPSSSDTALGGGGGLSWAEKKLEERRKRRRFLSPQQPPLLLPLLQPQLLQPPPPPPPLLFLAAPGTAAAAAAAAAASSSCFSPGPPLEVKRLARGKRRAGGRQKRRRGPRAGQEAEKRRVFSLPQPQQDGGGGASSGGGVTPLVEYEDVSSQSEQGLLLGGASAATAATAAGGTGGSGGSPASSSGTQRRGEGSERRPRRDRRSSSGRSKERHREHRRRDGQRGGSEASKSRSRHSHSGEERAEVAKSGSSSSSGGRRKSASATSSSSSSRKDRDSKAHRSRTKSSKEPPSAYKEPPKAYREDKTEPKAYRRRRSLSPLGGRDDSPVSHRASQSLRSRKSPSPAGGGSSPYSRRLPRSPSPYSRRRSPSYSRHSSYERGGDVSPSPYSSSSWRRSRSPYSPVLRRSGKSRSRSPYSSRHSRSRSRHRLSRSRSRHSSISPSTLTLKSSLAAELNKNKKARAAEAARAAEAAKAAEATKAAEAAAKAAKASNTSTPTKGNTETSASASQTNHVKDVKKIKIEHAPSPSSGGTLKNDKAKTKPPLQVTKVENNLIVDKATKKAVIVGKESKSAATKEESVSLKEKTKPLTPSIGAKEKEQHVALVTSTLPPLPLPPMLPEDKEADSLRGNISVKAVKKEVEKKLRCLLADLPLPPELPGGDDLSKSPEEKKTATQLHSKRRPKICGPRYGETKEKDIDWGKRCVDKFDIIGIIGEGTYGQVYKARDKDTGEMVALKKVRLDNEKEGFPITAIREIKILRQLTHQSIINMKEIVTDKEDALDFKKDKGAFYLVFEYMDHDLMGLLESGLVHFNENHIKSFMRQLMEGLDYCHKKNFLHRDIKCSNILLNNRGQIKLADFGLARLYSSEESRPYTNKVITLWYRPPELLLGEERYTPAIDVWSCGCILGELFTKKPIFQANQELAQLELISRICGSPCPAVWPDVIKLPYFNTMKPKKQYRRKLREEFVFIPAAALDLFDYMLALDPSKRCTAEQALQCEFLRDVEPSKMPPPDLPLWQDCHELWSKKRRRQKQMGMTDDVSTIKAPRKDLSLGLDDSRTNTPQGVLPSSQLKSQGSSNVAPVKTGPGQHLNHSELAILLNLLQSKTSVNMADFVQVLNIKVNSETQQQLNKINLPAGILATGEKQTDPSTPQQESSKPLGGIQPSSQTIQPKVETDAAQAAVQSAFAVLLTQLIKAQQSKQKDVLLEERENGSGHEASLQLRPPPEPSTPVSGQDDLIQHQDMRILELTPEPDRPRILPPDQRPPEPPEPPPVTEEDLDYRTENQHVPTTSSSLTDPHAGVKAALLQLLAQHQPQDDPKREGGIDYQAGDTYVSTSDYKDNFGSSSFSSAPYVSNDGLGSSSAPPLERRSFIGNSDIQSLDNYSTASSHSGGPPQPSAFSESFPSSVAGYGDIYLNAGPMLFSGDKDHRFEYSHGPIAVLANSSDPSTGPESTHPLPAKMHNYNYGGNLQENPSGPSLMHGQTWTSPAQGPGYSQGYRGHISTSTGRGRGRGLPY
Ribosomal protein S6 kinase alpha-3, sequence (P51812 whole entry, the tested form may be a part): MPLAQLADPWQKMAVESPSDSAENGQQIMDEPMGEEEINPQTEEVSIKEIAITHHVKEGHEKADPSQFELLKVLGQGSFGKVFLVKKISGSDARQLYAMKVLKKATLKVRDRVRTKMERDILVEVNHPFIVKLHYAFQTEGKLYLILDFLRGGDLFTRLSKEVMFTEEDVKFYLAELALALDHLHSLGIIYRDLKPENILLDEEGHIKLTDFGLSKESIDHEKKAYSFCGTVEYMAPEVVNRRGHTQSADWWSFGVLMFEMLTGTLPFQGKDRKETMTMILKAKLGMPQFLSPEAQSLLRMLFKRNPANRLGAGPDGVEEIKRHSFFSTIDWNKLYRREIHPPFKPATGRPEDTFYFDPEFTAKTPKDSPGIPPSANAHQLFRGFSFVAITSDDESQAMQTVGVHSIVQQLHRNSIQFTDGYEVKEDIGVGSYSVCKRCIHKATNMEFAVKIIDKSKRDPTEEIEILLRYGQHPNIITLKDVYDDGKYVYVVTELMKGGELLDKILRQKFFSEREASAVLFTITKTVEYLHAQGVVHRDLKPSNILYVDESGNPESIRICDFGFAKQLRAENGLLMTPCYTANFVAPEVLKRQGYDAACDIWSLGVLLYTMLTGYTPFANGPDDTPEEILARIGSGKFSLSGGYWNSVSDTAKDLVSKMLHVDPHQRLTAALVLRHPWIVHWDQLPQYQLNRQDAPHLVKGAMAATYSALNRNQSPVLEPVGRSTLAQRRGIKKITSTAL
AMPK alpha1/alpha2, sequence (P54646 whole entry, the tested form may be a part): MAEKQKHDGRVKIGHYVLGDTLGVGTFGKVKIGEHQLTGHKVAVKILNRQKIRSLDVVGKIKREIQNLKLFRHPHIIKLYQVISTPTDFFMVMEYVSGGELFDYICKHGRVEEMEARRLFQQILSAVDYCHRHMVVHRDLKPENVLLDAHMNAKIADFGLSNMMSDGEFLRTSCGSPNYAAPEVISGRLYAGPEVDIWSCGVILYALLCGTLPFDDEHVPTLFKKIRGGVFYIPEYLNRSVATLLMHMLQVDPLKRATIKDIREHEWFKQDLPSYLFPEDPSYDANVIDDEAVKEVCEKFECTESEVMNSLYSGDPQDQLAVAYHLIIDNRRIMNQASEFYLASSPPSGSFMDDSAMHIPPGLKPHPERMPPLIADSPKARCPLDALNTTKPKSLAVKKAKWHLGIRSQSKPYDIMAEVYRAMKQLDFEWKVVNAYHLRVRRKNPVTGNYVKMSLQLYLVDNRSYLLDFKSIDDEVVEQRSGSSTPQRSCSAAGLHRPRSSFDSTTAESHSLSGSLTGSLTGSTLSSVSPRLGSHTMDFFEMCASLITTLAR
AMPK alpha1/alpha2, sequence (Q13131 whole entry, the tested form may be a part): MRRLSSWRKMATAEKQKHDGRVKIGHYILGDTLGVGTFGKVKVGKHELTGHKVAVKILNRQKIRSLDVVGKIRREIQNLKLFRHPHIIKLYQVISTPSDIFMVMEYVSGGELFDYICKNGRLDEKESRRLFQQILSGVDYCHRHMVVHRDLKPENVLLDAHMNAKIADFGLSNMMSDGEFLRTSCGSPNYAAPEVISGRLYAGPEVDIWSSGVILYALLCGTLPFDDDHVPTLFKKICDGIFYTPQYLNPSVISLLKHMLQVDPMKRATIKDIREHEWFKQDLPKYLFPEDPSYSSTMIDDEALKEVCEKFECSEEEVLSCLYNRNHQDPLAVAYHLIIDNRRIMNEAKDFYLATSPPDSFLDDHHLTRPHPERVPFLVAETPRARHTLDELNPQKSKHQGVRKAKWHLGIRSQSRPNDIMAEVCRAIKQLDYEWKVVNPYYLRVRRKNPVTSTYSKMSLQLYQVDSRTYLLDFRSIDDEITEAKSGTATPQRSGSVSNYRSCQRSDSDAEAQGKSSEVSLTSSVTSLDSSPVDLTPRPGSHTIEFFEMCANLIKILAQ

CCOc1cc(N2CCC(O)CC2)ccc1Nc1ncc2c(n1)N(C)c1ccccc1C(=O)N2C
inhibition [1]: 16.2% | IC50 (AMPK alpha1/alpha2): > 50 µM | inhibition [2]: -9.9% | inhibition [3]: -4.3% | inhibition [4]: -4.5% | inhibition [5]: 15.9% | inhibition [6]: 10.7% | inhibition [7]: 21.2%

Source: ChEMBL document CHEMBL5661979, “Pharmacological inhibition of BMK1 suppresses tumor growth through promyelocytic leukemia protein” (Cancer Cell, 2010)
